In ChEMBL document CHEMBL4033676, “Design, synthesis and biological evaluation of 3,4-dihydro-2(1H)-quinoline-O-alkylamine derivatives as new multipotent cholinesterase/monoamine oxidase inhibitors for the treatment of Alzheimer's disease” (Bioorg Med Chem, 2017) one finds Papp, IC50 and Ratio IC50 data, which are given here for 21 molecules.

A short description of one data set: physchem. The conditions noted are these: PAMPA. For orientation: PAMPA measures passive passage across an artificial lipid membrane.
The target of data set [1] is T1, Amine oxidase [flavin-containing] A (Homo sapiens, UniProt P21397).
T1 sequence (P21397 whole entry): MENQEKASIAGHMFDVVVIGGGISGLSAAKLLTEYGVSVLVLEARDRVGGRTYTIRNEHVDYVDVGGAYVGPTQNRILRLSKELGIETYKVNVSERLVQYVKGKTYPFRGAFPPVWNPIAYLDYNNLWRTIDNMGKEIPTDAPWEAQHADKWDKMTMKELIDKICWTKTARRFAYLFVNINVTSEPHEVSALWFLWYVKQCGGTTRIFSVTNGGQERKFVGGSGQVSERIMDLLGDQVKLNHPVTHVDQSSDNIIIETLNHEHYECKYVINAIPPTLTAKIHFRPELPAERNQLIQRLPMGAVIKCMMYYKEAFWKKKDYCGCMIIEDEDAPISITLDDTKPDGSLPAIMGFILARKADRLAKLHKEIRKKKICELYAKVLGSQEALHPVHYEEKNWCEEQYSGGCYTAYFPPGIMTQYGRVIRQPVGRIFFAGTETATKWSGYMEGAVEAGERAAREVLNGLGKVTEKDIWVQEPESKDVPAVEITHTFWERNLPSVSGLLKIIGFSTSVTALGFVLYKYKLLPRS
Nature of the data set: Inhibition of recombinant human MAO-A expressed in baculovirus infected BTI insect cells using kynuramine as substrate after 30 mins by fluorescence assay.

Data set [2] is described as follows: Selectivity index, ratio of IC50 for equine serum BuChE to IC50 for electric eel AChE.
The species named for a further data set is Rattus norvegicus. Kind of data set: Selectivity index, ratio of IC50 for rat serum BuChE to IC50 for 5% rat cortex homogenate AChE.
For a further data set, the target named is Cholinesterase (Equus caballus, UniProt P81908). Kind of data set: Inhibition of equine serum BuChE using butyrylthiocholine chloride as substrate after 15 mins by Ellman's method. The procedure, abridged:
(§1)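 Ellman assay. Equine serum or rat serum BuChE pre-incubated with test compound at various concentrations (DMSO <1%) in 0.1 M phosphate buffer pH 8.0 for 15 min at 37°C. DTNB (0.2%) added, absorbance read at 412 nm. Inhibition % = (1−Ai/Ac)×100. IC50 is the mean of three independent experiments, each run in triplicate.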
For orientation: DTNB colorimetry detects thiols as they appear.

For data set [3], the target named is Acetylcholinesterase (Electrophorus electricus, UniProt O42275). Nature of the data set: Inhibition of electric eel AChE using acetylthiocholine chloride as substrate after 15 mins by Ellman's method.
Sequence of Acetylcholinesterase (Electrophorus electricus, UniProt O42275) (O42275 whole entry): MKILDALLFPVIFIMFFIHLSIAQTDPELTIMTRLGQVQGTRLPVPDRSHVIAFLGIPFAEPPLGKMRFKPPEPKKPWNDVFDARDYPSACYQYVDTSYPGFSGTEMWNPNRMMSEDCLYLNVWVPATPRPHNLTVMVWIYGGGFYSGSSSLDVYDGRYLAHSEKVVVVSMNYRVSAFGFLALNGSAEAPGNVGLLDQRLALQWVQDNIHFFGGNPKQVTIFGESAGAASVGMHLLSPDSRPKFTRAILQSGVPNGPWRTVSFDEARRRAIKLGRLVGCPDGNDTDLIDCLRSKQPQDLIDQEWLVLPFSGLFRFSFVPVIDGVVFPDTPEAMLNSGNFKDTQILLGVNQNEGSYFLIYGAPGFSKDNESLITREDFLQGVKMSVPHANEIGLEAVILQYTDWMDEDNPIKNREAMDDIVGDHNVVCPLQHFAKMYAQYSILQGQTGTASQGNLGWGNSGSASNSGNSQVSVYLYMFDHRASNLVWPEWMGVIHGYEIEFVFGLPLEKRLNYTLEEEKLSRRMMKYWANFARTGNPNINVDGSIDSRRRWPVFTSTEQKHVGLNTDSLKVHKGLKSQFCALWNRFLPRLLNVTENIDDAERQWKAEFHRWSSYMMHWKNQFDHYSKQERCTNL
The species entered for a further data set is Homo sapiens. Kind of data set: Selectivity index, ratio of IC50 for recombinant human MAO-B to IC50 for recombinant human MAO-A.
Data set [4] addresses T2, Amine oxidase [flavin-containing] B (Homo sapiens, UniProt P27338).
T2 sequence (P27338 whole entry): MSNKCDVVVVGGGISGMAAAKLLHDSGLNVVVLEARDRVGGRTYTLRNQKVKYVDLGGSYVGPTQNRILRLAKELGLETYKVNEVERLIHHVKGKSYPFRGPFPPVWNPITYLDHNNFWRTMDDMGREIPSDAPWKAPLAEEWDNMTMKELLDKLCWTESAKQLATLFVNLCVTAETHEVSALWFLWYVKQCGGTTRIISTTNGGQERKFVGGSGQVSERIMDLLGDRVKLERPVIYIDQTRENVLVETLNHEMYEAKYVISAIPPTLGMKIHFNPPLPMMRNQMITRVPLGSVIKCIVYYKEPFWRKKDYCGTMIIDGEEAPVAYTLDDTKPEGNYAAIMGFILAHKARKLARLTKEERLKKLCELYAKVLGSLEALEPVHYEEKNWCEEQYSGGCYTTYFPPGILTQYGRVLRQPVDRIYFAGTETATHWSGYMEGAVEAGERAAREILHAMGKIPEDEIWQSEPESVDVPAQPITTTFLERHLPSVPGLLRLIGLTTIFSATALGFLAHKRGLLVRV
Kind of data set: biochemical. The class given is cell-based.

The nature of data set [5]: Inhibition of rat serum BuChE using butyrylthiocholine chloride as substrate after 15 mins by Ellman's method. The procedure, abridged: as §1
Data set [6] deals with T3, Acetylcholinesterase (Rattus norvegicus, UniProt P37136).
T3 sequence (P37136 whole entry): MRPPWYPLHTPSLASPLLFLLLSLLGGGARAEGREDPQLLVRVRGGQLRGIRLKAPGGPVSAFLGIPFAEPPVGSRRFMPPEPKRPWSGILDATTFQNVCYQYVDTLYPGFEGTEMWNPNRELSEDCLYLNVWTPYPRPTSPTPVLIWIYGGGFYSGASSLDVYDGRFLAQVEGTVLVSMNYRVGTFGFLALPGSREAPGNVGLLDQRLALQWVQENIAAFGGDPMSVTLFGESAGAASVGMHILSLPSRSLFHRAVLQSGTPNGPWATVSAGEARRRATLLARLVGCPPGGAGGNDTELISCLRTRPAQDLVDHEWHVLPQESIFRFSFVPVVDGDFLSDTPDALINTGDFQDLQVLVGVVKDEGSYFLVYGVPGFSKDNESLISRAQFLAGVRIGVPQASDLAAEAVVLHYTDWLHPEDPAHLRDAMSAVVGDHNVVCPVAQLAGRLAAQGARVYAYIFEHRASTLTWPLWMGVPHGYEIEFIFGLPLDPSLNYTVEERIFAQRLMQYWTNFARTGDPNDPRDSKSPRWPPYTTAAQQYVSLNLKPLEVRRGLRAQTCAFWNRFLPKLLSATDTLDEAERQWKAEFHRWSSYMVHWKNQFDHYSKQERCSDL

SMILES strings stand for the structures.

Sequence of Cholinesterase (P81908 whole entry): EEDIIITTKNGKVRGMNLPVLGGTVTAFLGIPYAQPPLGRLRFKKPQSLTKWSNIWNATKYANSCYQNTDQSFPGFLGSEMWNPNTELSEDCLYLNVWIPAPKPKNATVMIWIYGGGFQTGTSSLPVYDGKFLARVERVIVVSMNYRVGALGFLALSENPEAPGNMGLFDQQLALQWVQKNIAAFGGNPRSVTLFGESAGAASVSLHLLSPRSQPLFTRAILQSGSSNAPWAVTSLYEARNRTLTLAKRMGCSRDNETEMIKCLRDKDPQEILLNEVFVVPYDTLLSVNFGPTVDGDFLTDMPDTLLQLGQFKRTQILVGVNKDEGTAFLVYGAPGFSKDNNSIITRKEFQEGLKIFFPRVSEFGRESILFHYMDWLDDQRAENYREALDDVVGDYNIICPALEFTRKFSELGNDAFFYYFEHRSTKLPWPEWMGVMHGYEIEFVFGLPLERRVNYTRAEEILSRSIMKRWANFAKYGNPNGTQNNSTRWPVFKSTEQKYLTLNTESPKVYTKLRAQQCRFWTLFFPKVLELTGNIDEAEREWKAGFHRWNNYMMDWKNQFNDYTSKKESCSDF

As a reminder, the Papp is a coefficient for how fast a substance crosses the barrier. High values mean fast passage, low ones slow passage. `CN1C(C(=O)Nc2ccccn2)=C(O)c2ccccc2S1(=O)=O` [PIROXICAM] yielded a Papp at 18 h, 100 ug/ml in the data set “physchem” of 0.72 to 2.5 ×10⁻⁶ cm/s.

Regarding `CCn1cc(C(=O)O)c(=O)c2cc(F)c(N3CCNCC3)cc21` [NORFLOXACIN], in “physchem”, the Papp at 18 h, 100 ug/ml is 0.1 to 0.42 ×10⁻⁶ cm/s.

In general, IC50 refers to the point on the concentration scale where inhibition reaches its midpoint. For the molecule `CC(C)N1CCN(CCCCCOc2ccc3c(c2)NC(=O)CC3)CC1`, the IC50 in [1] amounted to 8.2 µM; against Cholinesterase it was 3.2 µM; on Acetylcholinesterase [3], 0.9 µM; in data set [4], 8.1 µM; in data set [5] it was 2.7 µM; against Acetylcholinesterase [6], 3.2 µM. The results for the Ratio IC50 (in [2]; in the data set listed under Rattus norvegicus; in the data set listed under Homo sapiens) were 3.5, 0.9 and 1, respectively.

Turning to `O=C1CCc2ccc(OCCCN3CCN(c4ccccn4)CC3)cc2N1`, the IC50 in [1] is 1.1 µM; at Cholinesterase it was 14.4 µM; on Acetylcholinesterase [3], 9.6 µM; in data set [4] it was 18 µM; in [5] it was 39 µM; on Acetylcholinesterase [6] it was 20 µM. Besides, the Ratio IC50 in data set [2] is 1.5; in the data set listed under Rattus norvegicus it was 2; in the data set listed under Homo sapiens, 17.1.

As for `CCN(CC)CCCCCCOc1ccc2c(c1)NC(=O)CC2`, the IC50 in [1] was 5.4 µM; against Cholinesterase, 29.5 µM; against Acetylcholinesterase [3], 13.3 µM; in [4], 8.6 µM; in [5] it was 24.3 µM; against Acetylcholinesterase [6] it was 41.9 µM. Also, the Ratio IC50 was 2.2 in data set [2], 0.6 in the data set filed under Rattus norvegicus and 1.6 in the data set listed under Homo sapiens.

For `CCN(CC)CCCCCOc1ccc2c(c1)NC(=O)CC2`, the IC50 in data set [1] turned out to be 11.4 µM; on Cholinesterase, 21.9 µM; at Acetylcholinesterase [3], 8.2 µM; in data set [4], 8.5 µM; in data set [5], 14.7 µM; against Acetylcholinesterase [6], 34.1 µM. For the same molecule, the Ratio IC50 is 2.7 in [2], 0.4 in the data set listed under Rattus norvegicus and 0.7 in the data set listed under Homo sapiens.

Turning to `O=C1CCc2ccc(OCCCCCCN3CCc4ccccc4C3)cc2N1`, the IC50 in [1] worked out at 3.4 µM; against Cholinesterase it was 1.2 µM; on Acetylcholinesterase [3], 8.2 µM; in [4], 4.4 µM; in [5] it was 11.7 µM; at Acetylcholinesterase [6], 10.8 µM. In addition, the Ratio IC50 amounted to 0.1 in data set [2], 1.1 in the data set filed under Rattus norvegicus and 1.3 in the data set filed under Homo sapiens.

Regarding `O=C1CCc2ccc(OCCCCCN3CCc4ccccc4C3)cc2N1`, the IC50 is 4.6 µM in data set [1]; 0.9 µM against Cholinesterase; 9.1 µM on Acetylcholinesterase [3]; 5.9 µM in [4]; 11.2 µM in data set [5]; 7.8 µM against Acetylcholinesterase [6]. Further, the figures for the Ratio IC50 (in data set [2]; in the data set filed under Rattus norvegicus; in the data set filed under Homo sapiens) were 0.1, 1.4 and 1.3, respectively.

Turning to `C#CCN(CCCCCOc1ccc2c(c1)NC(=O)CC2)Cc1ccccc1`, the IC50 stood at 8.9 µM in data set [1]; 7 µM against Cholinesterase; 19.4 µM against Acetylcholinesterase [3]; 8.3 µM in data set [4]; 29.6 µM in data set [5]; 14.3 µM at Acetylcholinesterase [6]. Besides, the Ratio IC50 was found to be 0.4 in data set [2], 2.1 in the data set filed under Rattus norvegicus and 0.9 in the data set filed under Homo sapiens.

For the molecule `CC(C)N1CCN(CCCCOc2ccc3c(c2)NC(=O)CC3)CC1`, the IC50 in [1] was determined as 14.3 µM; against Cholinesterase it was 4.5 µM; on Acetylcholinesterase [3], 1 µM; in [4] it was 7.6 µM; in [5], 3.7 µM; on Acetylcholinesterase [6] it was 3.6 µM. Moreover, the Ratio IC50 in data set [2] worked out at 4.4; in the data set filed under Rattus norvegicus, 1; in the data set filed under Homo sapiens it was 0.5.

In turn, `Cn1c(=O)c2[nH]cnc2n(C)c1=O.O` [THEOPHYLLINE] yielded a Papp at 18 h, 100 ug/ml in the data set “physchem” of 0.1 to 0.12 ×10⁻⁶ cm/s.

In the data set “physchem”, `Clc1cccc(Cl)c1N=C1NCCN1` [CLONIDINE] registered a Papp at 18 h, 100 ug/ml of 5.1 to 5.3 ×10⁻⁶ cm/s.

For the molecule `O=C1CCc2ccc(OCCCCN3CCc4ccccc4C3)cc2N1`, the IC50 was 4.9 µM in data set [1]; 3.8 µM against Cholinesterase; 10.1 µM against Acetylcholinesterase [3]; 6.9 µM in data set [4]; 12.4 µM in data set [5]; 18.2 µM against Acetylcholinesterase [6]. Also, the Ratio IC50 was 0.4 in [2], 0.7 in the data set listed under Rattus norvegicus and 1.4 in the data set filed under Homo sapiens.

As to `O=C1CCc2ccc(OCCCCCN3CCCCC3)cc2N1`, the IC50 was 8.4 µM in [1]; 32.8 µM at Cholinesterase; 12.8 µM on Acetylcholinesterase [3]; 17 µM in data set [4]; 31.4 µM in data set [5]; 8.4 µM on Acetylcholinesterase [6]. In addition, the Ratio IC50 in data set [2] was 2.6; in the data set listed under Rattus norvegicus it was 3.8; in the data set listed under Homo sapiens, 2.

In the data set “physchem”, `Cn1c(=O)c2c(ncn2C)n(C)c1=O` [CAFFEINE] registered a Papp at 18 h, 100 ug/ml of 1.28 to 1.3 ×10⁻⁶ cm/s.

As for `CCN(CC)CCCOc1ccc2c(c1)NC(=O)CC2`, the IC50 was 8.4 µM in data set [1]; 29.7 µM against Cholinesterase; 11.2 µM against Acetylcholinesterase [3]; 18.6 µM in data set [4]; 20.5 µM in data set [5]; 19.2 µM against Acetylcholinesterase [6]. Further, the figures for the Ratio IC50 (in [2]; in the data set listed under Rattus norvegicus; in the data set listed under Homo sapiens) were 2.7, 1.1 and 2.2, respectively.

As for `O=C1CCc2ccc(OCCCCN3CCN(Cc4ccccc4)CC3)cc2N1`, the IC50 in data set [1] came out at 7.4 µM; on Cholinesterase, 10.7 µM; at Acetylcholinesterase [3] it was 6 µM; in data set [4], 9.4 µM; in data set [5] it was 31.6 µM; at Acetylcholinesterase [6], 13.7 µM. Besides, the Ratio IC50 is 1.8 in data set [2], 2.3 in the data set listed under Rattus norvegicus and 1.3 in the data set listed under Homo sapiens.

On to `O=C1CCc2ccc(OCCCN3CCN(Cc4ccccc4)CC3)cc2N1`, for which the IC50 was 6.6 µM in data set [1]; 19.4 µM on Cholinesterase; 1.3 µM at Acetylcholinesterase [3]; 21.8 µM in [4]; 34.2 µM in data set [5]; 12.6 µM against Acetylcholinesterase [6]. In addition, the Ratio IC50 in data set [2] was 14.9; in the data set filed under Rattus norvegicus it was 2.7; in the data set listed under Homo sapiens it was 3.3.

Take `O=C1CCc2ccc(OCCCCCN3CCN(c4ccccn4)CC3)cc2N1`: the IC50 in data set [1] was determined as 13 µM; against Cholinesterase it was 6.2 µM; on Acetylcholinesterase [3] it was 15.6 µM; in [4], 20.3 µM; in [5], 44.6 µM; against Acetylcholinesterase [6], 28.4 µM. Besides, the figures for the Ratio IC50 (in data set [2]; in the data set filed under Rattus norvegicus; in the data set listed under Homo sapiens) were 0.4, 1.6 and 1.6, respectively.

In “physchem”, `CCn1cc(C(=O)O)c(=O)c2cc(F)c(N3CCNCC3)nc21` [ENOXACIN] registered a Papp at 18 h, 100 ug/ml of 0.47 to 0.9 ×10⁻⁶ cm/s.

Take `O=C1CCc2ccc(OCCCN3CCCCC3)cc2N1`: the IC50 in data set [1] came to 13.1 µM; at Cholinesterase, 39 µM; on Acetylcholinesterase [3], 12.2 µM; in data set [4], 6.2 µM; in data set [5] it was 22.9 µM; against Acetylcholinesterase [6] it was 16.5 µM. Besides, the Ratio IC50 in data set [2] was 3.2; in the data set filed under Rattus norvegicus, 1.4; in the data set listed under Homo sapiens, 0.5.
